Data set [1] has as its target T1, 2-dehydropantoate 2-reductase (Escherichia coli K-12, UniProt P0A9J4).
T1 sequence (P0A9J4 whole entry): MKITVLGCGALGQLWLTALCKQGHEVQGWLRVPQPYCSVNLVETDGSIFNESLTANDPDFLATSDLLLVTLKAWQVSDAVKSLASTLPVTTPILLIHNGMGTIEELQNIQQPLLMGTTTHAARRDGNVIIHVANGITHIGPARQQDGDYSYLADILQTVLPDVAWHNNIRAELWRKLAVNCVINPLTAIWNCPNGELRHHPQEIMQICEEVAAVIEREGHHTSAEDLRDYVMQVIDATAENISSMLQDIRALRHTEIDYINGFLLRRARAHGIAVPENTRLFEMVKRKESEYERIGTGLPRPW
Kind of data set: Binding affinity to Escherichia coli KPR. The format is single protein. An outline of the steps:
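Isothermal titration calorimetry with His6-tagged E. coli KPR in 0.1 M HEPES/HCl, pH 7.7, at 27 °C. Data were corrected for heat of dilution and fitted to a single-site binding model. For weak ligands (Kd > 100 µM), stoichiometry was fixed at n = 1, determined from active-site titrations with NADPH or NADP+. Errors are from curve fitting for single runs, or SD across multiple experiments.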

The target of data set [2] is T2, 2-dehydropantoate 2-reductase (Escherichia coli K-12) (UniProt P0A9J4).
T2 sequence (whole entry): T1 sequence (P0A9J4 whole entry)
The data set is described as follows: Inhibition of Escherichia coli KPR at 20 mM.

Data set [3] deals with T2, 2-dehydropantoate 2-reductase (Escherichia coli K-12). Kind of data set: Inhibition of Escherichia coli KPR at 1 mM. The procedure, abridged:
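Single-point screen of His6-tagged E. coli KPR activity at pH 7.5-7.7. Ligand was tested at 1 mM with 20 µM NADPH, 1 mM ketopantoate and 2 nM enzyme. The result is reported as percent inhibition.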

The target in data set [4] is T1, 2-dehydropantoate 2-reductase. Kind of data set: Inhibition of Escherichia coli KPR. It counts as single protein. An outline of the steps:
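His6-tagged E. coli KPR assayed at pH 7.5-7.7. It catalyses ketopantoate reduction with NADPH as cofactor. In the screen, ligand was tested at 1 mM with 20 µM NADPH, 1 mM ketopantoate and 2 nM enzyme. Ki was measured with five inhibitor concentrations against six NADPH concentrations, with NADPH as the varied substrate, and data were fitted to competitive or noncompetitive inhibition equations.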

Data set [5] addresses T2, 2-dehydropantoate 2-reductase (Escherichia coli K-12). Kind of data set: Inhibition of Escherichia coli KPR at 5 mM.
Data set [6] has the same target. The following applies: Homo sapiens; 11 mM.
For data set [7], the target named is 2-dehydropantoate 2-reductase (Escherichia coli) (UniProt P0A9J4). Kind of data set: Inhibition of Escherichia coli KPR.

Active and inactive are the calls of the source. The rule behind the calls is not given here. A value given as a limit tells only on which side of the number the result lay.

By Kd is commonly meant the constant that tells how readily two partners part at equilibrium. As usually defined, the inhibition is the percentage by which the read-out fell short of the control. Low readings indicate little suppression, high ones strong suppression. The molecule `NC(=O)c1ccc[n+]([C@@H]2O[C@H](COP(=O)([O-])OP(=O)(O)OC[C@H]3O[C@@H](n4cnc5c(N)ncnc54)[C@H](O)[C@@H]3O)[C@@H](O)[C@H]2O)c1` [NADIDE] displayed a dissociation constant (Kd) in data set [1] of 6900 µM. The inhibition in data set [2] came to 10%.
`NC(=O)c1ccc[n+]([C@@H]2O[C@H](COP(=O)([O-])OP(=O)(O)OC[C@H]3O[C@@H](n4cnc5c(N)ncnc54)[C@H](OP(=O)(O)O)[C@@H]3O)[C@@H](O)[C@H]2O)c1` [NICOTINAMIDE ADENINE DINUCLEOTIDE PHOSPHATE] came in with a Kd in data set [1] of 5.8 µM.
For orientation: Ki means the equilibrium dissociation constant of an inhibitor or competing ligand from its target. `Nc1ncnc2c1ncn2[C@@H]1O[C@H](COP(=O)(O)OP(=O)(O)OCC2OC(O)[C@H](O)[C@@H]2O)[C@@H](O)[C@H]1OP(=O)(O)O` (stereo partly drawn): binding in data set [1] was characterised by a dissociation constant (Kd) of 61 µM. In addition, the outcome in data set [3] was Active. Moreover, the Ki in data set [4] was 200 µM.
In the same order, the values of `Nc1ncnc2c1ncn2[C@@H]1O[C@H](COP(=O)(O)O)[C@@H](O)[C@H]1O` [ADENOSINE PHOSPHATE] are greater than 5000 µM, “Active” and 6300 µM.
The like results for `Nc1ncnc2c1ncn2[C@@H]1O[C@H](COP(=O)(O)OP(=O)(O)O)[C@@H](O)[C@H]1O` [ADENOSINE DIPHOSPHATE] were, in that order, 360 µM, “Active” and 1050 µM.
In data set [1], `Nc1nc2c(ncn2[C@@H]2O[C@H](COP(=O)(O)OP(=O)(O)O)[C@@H](O)[C@H]2O)c(=O)[nH]1` showed a Kd of 373 µM.
Regarding `Nc1ncnc2c1ncn2[C@@H]1O[C@H](COP(=O)(O)OP(=O)(O)OP(=O)(O)O)[C@@H](O)[C@H]1O` [ADENOSINE TRIPHOSPHATE], the Kd in data set [1] is 130 µM. In addition, the result in data set [3] was Active. Also, the affinity in data set [4], expressed as Ki, was 610 µM.
`NC(=O)c1ccc[n+]([C@@H]2O[C@H](COP(=O)([O-])O)[C@@H](O)[C@H]2O)c1` yielded an inhibition in data set [5] of 0%.
`Nc1ncnc2c1ncn2[C@@H]1O[C@H](COP(=O)(O)OP(=O)(O)OC[C@H]2OC(O)[C@H](O)[C@@H]2O)[C@@H](O)[C@H]1O` (stereo partly drawn) [ADENOSINE DIPHOSPHATE RIBOSE] gave a Kd in data set [1] of 6300 µM.
With `O=P(O)(O)O` [PHOSPHORIC ACID], the Ki in data set [4] is 27000 µM.
The molecule `NC(=O)C1=CN(C2OC(COP(=O)(O)OP(=O)(O)OC[C@H]3O[C@@H](n4cnc5c(N)ncnc54)[C@H](O)[C@@H]3O)[C@H](O)[C@@H]2O)C=CC1` (stereo partly drawn) gave a Kd in data set [1] of 66 µM.
Consider `Nc1ncnc2c1ncn2[C@@H]1O[C@H](COP(=O)(O)O)[C@@H](O)[C@H]1OP(=O)(O)O`, for which the Kd in data set [1] worked out at 100 µM. The result in data set [3] was Active. The molecule also returned a Ki in data set [4] of 240 µM.
With `NC(=O)c1cccnc1`, in data set [6], the inhibition stood at 0%.
`NC(=O)c1ccc[n+]([C@@H]2O[C@H](COP(=O)([O-])OP(=O)(O)OC[C@H]3O[C@@H](n4cnc5c(N)ncnc54)[C@H](OP(=O)(O)O)[C@@H]3O)[C@@H](O)[C@H]2O)c1` [SODIUM beta-NICOTINAMIDE ADENINE DINUCLEOTIDE PHOSPHATE]: in data set [1], the equilibrium dissociation constant (Kd) was 0.26 µM.
With `Nc1nc2c(ncn2[C@@H]2O[C@H](COP(=O)(O)OP(=O)(O)OP(=O)(O)O)[C@@H](O)[C@H]2O)c(=O)[nH]1` [GUANOSINE TRIPHOSPHATE], the Kd in data set [1] is 153 µM.
With `Nc1ncnc2c1ncn2[C@@H]1O[C@H](COP(=O)(O)OP(=O)(O)OCC2OC(O)[C@H](O)[C@@H]2O)[C@@H](O)[C@H]1O` (stereo partly drawn), the inhibition in data set [5] was found to be 0%.

B1: 2-dehydropantoate 2-reductase (Escherichia coli K-12), P0A9J4 (protein)
chain: T1 sequence (P0A9J4 whole entry)
For orientation: Km means the substrate concentration at which the rate is half of its maximum. For the molecule B1, in data set [7], the Km was found to be 750 µM.

The values are drawn from ChEMBL document CHEMBL1145346, “Probing hot spots at protein-ligand binding sites: a fragment-based approach using biophysical methods” (J Med Chem, 2006).
